According to ChEMBL document CHEMBL4619802, “Discovery and Characterization of Pure RhlR Antagonists against Pseudomonas aeruginosa Infections” (J Med Chem, 2020):
Activity calls are given as the source filed them. No cut-off for these calls is given here.

Experiments:
[1] = target: T1, HTH-type quorum-sensing regulator RhlR (Pseudomonas aeruginosa (strain ATCC 15692 / PAO1 / 1C / PRS 101 / LMG12228)) (UniProt P54292); experiment: Antagonist activity at RhlR in Pseudomonas aeruginosa assessed as rhamnolipid production at 100 uM incubated for 24 hrs by Orcinol staining based assay relative to control; set-up: scale not given: the % may be the effect or the level left
T1 sequence (whole entry): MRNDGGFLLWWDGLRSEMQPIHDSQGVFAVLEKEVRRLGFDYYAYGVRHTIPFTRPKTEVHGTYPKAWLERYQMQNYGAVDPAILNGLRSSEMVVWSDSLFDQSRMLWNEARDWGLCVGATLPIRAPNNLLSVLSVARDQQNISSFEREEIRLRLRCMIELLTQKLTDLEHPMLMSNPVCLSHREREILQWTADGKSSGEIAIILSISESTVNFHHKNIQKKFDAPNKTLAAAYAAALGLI

[2] = target: T1, HTH-type quorum-sensing regulator RhlR (Pseudomonas aeruginosa (strain ATCC 15692 / PAO1 / 1C / PRS 101 / LMG12228)); experiment: Antagonist activity at RhlR in Pseudomonas aeruginosa assessed as rhamnolipid production at 10 uM incubated for 24 hrs by Orcinol staining based assay relative to control; set-up: scale not given: the % may be the effect or the level left
Pseudomonas aeruginosa [3] = experiment: Antibacterial activity against Pseudomonas aeruginosa assessed as bacterial growth at 100 uM incubated for 24 hrs relative to control; type: functional
Method in brief: (§1)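 P. aeruginosa overnight culture (OD595 1.0) diluted 1:20 in AB medium (pH 7.5, 1% glucose, casamino acids, arginine) with compound, in borosilicate bottles, 37 °C for 24 h without shaking. Growth taken as OD595 of the suspended culture. Attached cells washed twice with PBS, stained with 0.1% crystal violet for 10 min, dye eluted in ethanol and read at 545 nm.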

Pseudomonas aeruginosa [4] = experiment: Antibacterial activity against Pseudomonas aeruginosa assessed as bacterial growth at 10 uM incubated for 24 hrs relative to control; type: functional; method in brief: as §1
[5] = target: T1, HTH-type quorum-sensing regulator RhlR (Pseudomonas aeruginosa (strain ATCC 15692 / PAO1 / 1C / PRS 101 / LMG12228)); experiment: Modulation of RhlR in Pseudomonas aeruginosa assessed as biofilm formation at 100 uM incubated for 24 hrs under static condition by crystal violet staining based assay relative to control
[6] = target: T1, HTH-type quorum-sensing regulator RhlR (Pseudomonas aeruginosa (strain ATCC 15692 / PAO1 / 1C / PRS 101 / LMG12228)); experiment: Agonist activity at Pseudomonas aeruginosa RhlR expressed in Escherichia coli DH5alpha assessed as relative protein activity at 1000 uM incubated for 1.5 hrs by luminescence reporter gene assay relative to control
[7] = target: T1, HTH-type quorum-sensing regulator RhlR (Pseudomonas aeruginosa (strain ATCC 15692 / PAO1 / 1C / PRS 101 / LMG12228)); experiment: Modulation of RhlR in Pseudomonas aeruginosa assessed as biofilm formation at 10 uM incubated for 24 hrs under static condition by crystal violet staining based assay relative to control
[8] = target: T1, HTH-type quorum-sensing regulator RhlR (Pseudomonas aeruginosa (strain ATCC 15692 / PAO1 / 1C / PRS 101 / LMG12228)); experiment: Antagonist activity at Pseudomonas aeruginosa RhlR expressed in Escherichia coli DH5alpha assessed as relative protein activity at 10 uM incubated for 1.5 hrs in presence of N-butyryl-L-homoserine lactone by luminescence reporter gene assay relative to control; set-up: scale not given: the % may be the effect or the level left
Method in brief: (§2)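 E. coli DH5α sdiA mutant carrying RhlR and rhlA::lacZ plasmids, at OD595 0.3 in LB. Compound given with BHL (10 µM per footnote) and 0.4% arabinose, 37 °C for 1.5 h.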

[9] = target: T1, HTH-type quorum-sensing regulator RhlR (Pseudomonas aeruginosa (strain ATCC 15692 / PAO1 / 1C / PRS 101 / LMG12228)); experiment: Agonist activity at Pseudomonas aeruginosa RhlR expressed in Escherichia coli DH5alpha assessed as relative protein activity at 100 uM incubated for 1.5 hrs by luminescence reporter gene assay relative to control
[10] = target: T1, HTH-type quorum-sensing regulator RhlR (Pseudomonas aeruginosa (strain ATCC 15692 / PAO1 / 1C / PRS 101 / LMG12228)); experiment: Antagonist activity at Pseudomonas aeruginosa RhlR expressed in Escherichia coli DH5alpha assessed as relative protein activity at 100 uM incubated for 1.5 hrs in presence of N-butyryl-L-homoserine lactone by luminescence reporter gene assay relative to control; set-up: scale not given: the % may be the effect or the level left; method in brief: as §2

Activity [9] [%]	Activity [10] [%]	SMILES	also measured
2	90	CCCCCCCC(O)CC(=O)CCc1ccc(O)c(OC)c1 (centres undefined)	
1	69	CCCC(O)CC(=O)/C=C/c1ccc(OC)c(OC)c1 (centres undefined)	
2	62	CCCCC(O)CC(=O)CCc1ccc(O)c(OC)c1 (centres undefined)	
3	72	CCCCC[C@@H](O)C#Cc1ccc(F)c(F)c1	
3	29	CCCCCC(=O)C#Cc1ccc(O)c(OC)c1	Activity (Pseudomonas aeruginosa [3]): inactive; Activity [7]: Active
3	74	CCCCCC(O)C#Cc1ccc(F)c(F)c1 (racemic)	
3	34	CCCCC[C@H](O)C#Cc1ccc(O)c(OC)c1	Activity (Pseudomonas aeruginosa [3]): inactive; Activity [7]: Active
4	65	CCCC(O)CC(=O)/C=C/c1ccc(O)c(OC)c1 (centres undefined)	Activity [1]: 57%; Activity [2]: 73%; Activity (Pseudomonas aeruginosa [3]): 95%; Activity (Pseudomonas aeruginosa [4]): 102%; Activity [5]: 65%; Activity [6]: 5%; Activity [7]: 82%; Activity [8]: 73%
2	49	CCCCCC(=O)CCc1ccc(O)c(OC)c1	
2	94	CCCC(O)CC(=O)/C=C/c1cccc(OC)c1 (centres undefined)	Activity [1]: 83%; Activity [2]: 91%; Activity (Pseudomonas aeruginosa [3]): 95%; Activity (Pseudomonas aeruginosa [4]): 96%; Activity [5]: 73%; Activity [6]: 4%; Activity [7]: 88%; Activity [8]: 89%
2	60	CCCC(O)CC(=O)/C=C/c1ccc(O)c(F)c1 (centres undefined)	
3	32	CCCCCC(O)C#Cc1ccc(O)c(OC)c1 (racemic)	Activity (Pseudomonas aeruginosa [3]): inactive; Activity [7]: Active
1	91	CCCC(O)CC(=O)/C=C/c1ccc(O)c(OCC)c1 (centres undefined)	
2	41	CCCCCC(O)/C=C/c1ccc(O)c(OC)c1 (centres undefined)	
4	67	CCCCC[C@H](O)C#Cc1ccc(F)c(F)c1	
2	36	CCCCCCCCCC(O)CC(=O)CCc1ccc(O)c(OC)c1 (centres undefined)	Activity (Pseudomonas aeruginosa [3]): inactive; Activity [7]: Active
4	51	CCCCCC(=O)/C=C/c1ccc(F)c(F)c1	Activity [1]: 62%; Activity [2]: 64%; Activity (Pseudomonas aeruginosa [3]): 103%; Activity (Pseudomonas aeruginosa [4]): 103%; Activity [5]: 61%; Activity [6]: 3%; Activity [7]: 80%; Activity [8]: 53%
3	43	CCCC(O)CC(=O)/C=C/c1ccc(O)c(O)c1 (centres undefined)	Activity [1]: 50%; Activity [2]: 56%; Activity (Pseudomonas aeruginosa [3]): 104%; Activity (Pseudomonas aeruginosa [4]): 99%; Activity [5]: 72%; Activity [6]: 5%; Activity [7]: 84%; Activity [8]: 60%
3	79	CCCCCC(O)/C=C\c1ccc(O)c(OC)c1 (centres undefined)	
1	98	CCCC(O)CC(=O)CCc1ccc(O)c(OCC)c1 (centres undefined)	
3	83	CCCCCCC(O)CC(=O)CCc1ccc(O)c(OC)c1 (centres undefined)	
2	45	CCCCCC(O)CCc1ccc(O)c(OC)c1 (centres undefined)	
3	27	CCCCC[C@@H](O)C#Cc1ccc(O)c(OC)c1	Activity (Pseudomonas aeruginosa [3]): inactive; Activity [7]: Active
1	55	CCCC(O)CC(=O)/C=C/c1ccc(OC)cc1 (centres undefined)	Activity (Pseudomonas aeruginosa [3]): inactive; Activity [7]: Active
5	55	CCCCCC(O)/C=C/c1ccc(F)c(F)c1 (centres undefined)	
2	72	CCCC(O)CC(=O)/C=C/c1ccc(C)c(C)c1 (centres undefined)	
2	41	CCCCCC(=O)/C=C/c1ccc(O)c(OC)c1	
2	41	CCCCCCCCC(O)CC(=O)CCc1ccc(O)c(OC)c1 (centres undefined)	Activity (Pseudomonas aeruginosa [3]): inactive; Activity [7]: Active
1	79	CCCC(O)CC(=O)CCc1ccc(F)c(OC)c1 (centres undefined)	
1	43	CCCC(O)CC(=O)/C=C/c1ccc(F)c(OC)c1 (centres undefined)	

The remaining lines, values behind:

SMILES	Activity [9] [%]	Activity [10] [%]	also measured
CCC[C@@H](O)C#Cc1ccc(F)c(F)c1	3	25	Activity [1]: 48%; Activity [2]: 60%; Activity (Pseudomonas aeruginosa [3]): 102%; Activity (Pseudomonas aeruginosa [4]): 98%; Activity [5]: 60%; Activity [6]: 5%; Activity [7]: 74%; Activity [8]: 45%
CCCC(O)CC(=O)CCc1ccc(F)cc1 (centres undefined)	2	51	
CCCC(O)CC(=O)/C=C/c1ccc(F)c(F)c1 (centres undefined)	2	20	Activity [1]: 50%; Activity [2]: 63%; Activity (Pseudomonas aeruginosa [3]): 105%; Activity (Pseudomonas aeruginosa [4]): 101%; Activity [5]: 53%; Activity [6]: 5%; Activity [7]: 72%; Activity [8]: 60%
CCCC(O)CC(=O)/C=C/c1cccc(O)c1 (centres undefined)	2	78	
CCCC(O)CC(=O)/C=C/c1ccccc1 (centres undefined)	4	93	
CCCC(O)CC(=O)/C=C/c1ccc(Cl)cc1 (centres undefined)	1	64	
CCCCCC(=O)CCc1ccc(F)c(F)c1	4	55	
CCCCCC(=O)C#Cc1ccc(F)c(F)c1	3	17	Activity [1]: 58%; Activity [2]: 60%; Activity (Pseudomonas aeruginosa [3]): 88%; Activity (Pseudomonas aeruginosa [4]): 100%; Activity [5]: 56%; Activity [6]: 5%; Activity [7]: 71%; Activity [8]: 39%
CCCC(O)CC(=O)CCc1ccc(O)c(O)c1 (centres undefined)	2	47	
CCCC(O)CC(=O)CCc1ccc(F)c(F)c1 (centres undefined)	1	49	
CCCC(O)CC(=O)CCc1cccc(OC)c1 (centres undefined)	2	90	
CCCC[C@H](O)C#Cc1ccc(F)c(F)c1	2	64	
CCCC(O)CC(=O)CCc1cc(F)cc(OC)c1 (centres undefined)	3	85	
CCCC(O)CC(=O)CCc1ccc(C)c(C)c1 (centres undefined)	3	82	
CCCCC(=O)C#Cc1ccc(F)c(F)c1	4	16	Activity [1]: 49%; Activity [2]: 59%; Activity (Pseudomonas aeruginosa [3]): 89%; Activity (Pseudomonas aeruginosa [4]): 100%; Activity [5]: 55%; Activity [6]: 6%; Activity [7]: 75%; Activity [8]: 29%
CCCC(O)CC(=O)CCc1cccc(O)c1 (centres undefined)	2	81	

SMILES	Activity [9] [%]	Activity [10] [%]	also measured
CCCC(O)CC(=O)/C=C/c1ccc(N(C)C)cc1 (centres undefined)	2	53	
CCCC(O)CC(=O)/C=C/c1ccc(F)cc1 (centres undefined)	1	33	
CCCC(O)CC(=O)/C=C/c1ccc(C)cc1 (centres undefined)	2	65	
CCCC(O)CC(=O)CCc1ccccc1 (centres undefined)	4	88	
CCCC(O)CC(=O)CCc1ccc(N(C)C)cc1 (centres undefined)	1	74	
CCCC(O)CC(=O)/C=C/c1cc(F)cc(OC)c1 (centres undefined)	3	74	
CCCC(O)CC(=O)CCc1ccc(O)c(F)c1 (centres undefined)	1	73	
CCCC(O)CC(=O)/C=C/c1ccc(O)cc1 (centres undefined)	1	51	Activity (Pseudomonas aeruginosa [3]): inactive; Activity [7]: Active
CCCC[C@@H](O)C#Cc1ccc(F)c(F)c1	3	67	
CCCC(O)CC(=O)CCc1ccc(O)cc1 (centres undefined)	3	64	
CCCCCC(O)CCc1ccc(F)c(F)c1 (centres undefined)	5	61	
CCCC(O)CC(=O)CCc1ccc(OC)cc1 (centres undefined)	2	71	
CCCCC(O)C#Cc1ccc(F)c(F)c1 (racemic)	4	71	
CCCC(O)CC(=O)CCc1ccc(OC)c(OC)c1 (centres undefined)	1	94	
CCCC(O)CC(=O)CCc1ccc(Cl)cc1 (centres undefined)	2	69	
CCCC(O)CC(=O)CCc1ccc(C)cc1 (centres undefined)	1	76	
